In test [1] the target is Cholinesterase (Equus caballus, UniProt P81908). In words: Inhibition of equine serum BuChE using butyrylthiocholine iodide as substrate measured for 2 mins by Ellman's method. The method in brief:
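Ellman assay with equine serum BuChE (enzyme solution 2 U/mL added) in 0.1 M phosphate buffer pH 8.0 with DTNB. Compounds in 1:9 DMSO/ethanol, tested at four concentrations spanning 20–80% inhibition. Reaction started with butyrylthiocholine iodide (0.15 M stock). A412 followed for 2 min at 30 s intervals. IC50 read graphically from log concentration vs % inhibition. Quadruplicates.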

In test [2] the target is T1, Acetylcholinesterase (Electrophorus electricus, UniProt O42275). The test is described as follows: Mixed-type inhibition of electric eel AChE using acetylthiocholine iodide as substrate measured for 2 mins by Lineweaver-Burk plot analysis. An outline of the steps: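 Kinetics used electric eel AChE (type V-S, enzyme solution 2 U/mL added) under the Ellman conditions: 0.1 M phosphate pH 8.0, DTNB, A412. Initial velocities measured across varied acetylthiocholine concentrations at inhibitor 0, 0.069, 0.206 and 0.618 μM. 1/v plotted against 1/[S] (Lineweaver-Burk) to assign inhibition type. Ki taken from a secondary plot.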
T1 sequence (O42275 whole entry): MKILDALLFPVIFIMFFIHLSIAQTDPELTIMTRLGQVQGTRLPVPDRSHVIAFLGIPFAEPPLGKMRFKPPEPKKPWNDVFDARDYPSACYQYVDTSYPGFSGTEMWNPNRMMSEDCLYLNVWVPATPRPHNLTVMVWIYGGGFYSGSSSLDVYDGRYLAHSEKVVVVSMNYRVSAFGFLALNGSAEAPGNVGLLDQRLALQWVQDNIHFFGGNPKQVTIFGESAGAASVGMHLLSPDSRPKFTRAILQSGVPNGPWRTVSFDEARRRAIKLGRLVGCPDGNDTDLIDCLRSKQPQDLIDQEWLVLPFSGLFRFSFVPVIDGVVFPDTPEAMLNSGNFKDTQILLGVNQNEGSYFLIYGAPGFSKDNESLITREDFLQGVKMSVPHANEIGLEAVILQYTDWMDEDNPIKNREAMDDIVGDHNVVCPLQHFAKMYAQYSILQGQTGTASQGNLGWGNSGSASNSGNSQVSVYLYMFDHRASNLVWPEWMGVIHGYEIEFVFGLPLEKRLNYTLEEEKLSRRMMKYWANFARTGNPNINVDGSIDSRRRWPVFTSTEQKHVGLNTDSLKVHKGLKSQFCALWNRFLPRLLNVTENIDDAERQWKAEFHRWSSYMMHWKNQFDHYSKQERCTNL

Test [3] has as its target T1, Acetylcholinesterase. In words: Inhibition of electric eel AChE using acetylthiocholine iodide as substrate measured for 2 mins by Ellman's method. On the technique in general: DTNB colorimetry detects thiols as they appear.

By IC50 is commonly meant the concentration needed to halve the response being measured. The term Ki denotes the dissociation constant of the complex between target and ligand, obtained from inhibition or displacement. A lower Ki goes with higher affinity.

Sequence of Cholinesterase (P81908 whole entry): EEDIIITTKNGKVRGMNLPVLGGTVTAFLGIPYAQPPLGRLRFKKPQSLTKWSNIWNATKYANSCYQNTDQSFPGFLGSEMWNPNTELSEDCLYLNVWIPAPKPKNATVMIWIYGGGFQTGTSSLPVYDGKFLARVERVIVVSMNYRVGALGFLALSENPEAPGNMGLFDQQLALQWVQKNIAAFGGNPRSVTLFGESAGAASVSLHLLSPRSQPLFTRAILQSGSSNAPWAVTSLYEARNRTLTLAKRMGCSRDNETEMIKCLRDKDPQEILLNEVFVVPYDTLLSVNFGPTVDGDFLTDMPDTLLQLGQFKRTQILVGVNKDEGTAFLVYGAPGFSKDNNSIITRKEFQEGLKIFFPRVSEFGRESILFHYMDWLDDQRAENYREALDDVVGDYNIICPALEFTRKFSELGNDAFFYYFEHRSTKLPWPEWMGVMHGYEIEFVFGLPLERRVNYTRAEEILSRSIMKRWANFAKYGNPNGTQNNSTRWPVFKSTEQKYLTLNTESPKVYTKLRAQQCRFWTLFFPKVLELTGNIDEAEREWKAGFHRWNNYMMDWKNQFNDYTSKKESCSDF

As for `O=C(NCCc1c[nH]c2ccccc12)c1cc2ccc(OCc3ccc(F)cc3)cc2oc1=O`, the results for the IC50 in test [1] and in test [3] were 29.7 µM and 0.16 µM, respectively. In addition, the inhibition constant Ki in test [2] is 0.49 µM.
In the case of `O=C(NCCc1c[nH]c2ccccc12)c1cc2ccc(OCc3ccccc3F)cc2oc1=O`, the values for the IC50 in test [1] and in test [3] were 27.5 µM and 2.5 µM, respectively.
In the same order, the values of `CCOc1ccc2cc(C(=O)NCCc3c[nH]c4ccccc34)c(=O)oc2c1` are over 100 µM and 43.8 µM.
For `O=C(NCCc1c[nH]c2ccccc12)c1cc2ccc(OCc3ccccc3)cc2oc1=O` the same measures were 16.2 µM and 1.5 µM.
In the same order, the values of `O=C(NCCc1c[nH]c2ccccc12)c1cc2ccc(OCc3cccc(Cl)c3Cl)cc2oc1=O` are over 100 µM and over 100 µM.
In the case of `CCCOc1ccc2cc(C(=O)NCCc3c[nH]c4ccccc34)c(=O)oc2c1`, the values for the IC50 in test [1] and in test [3] were over 100 µM and 18.7 µM, respectively.
In the same order, the values of `O=C(NCCc1c[nH]c2ccccc12)c1cc2ccc(O)cc2oc1=O` are over 100 µM and over 100 µM.
For `O=C(NCCc1c[nH]c2ccccc12)c1cc2ccc(OCc3cccc(F)c3)cc2oc1=O`, the 50% inhibitory concentration (IC50) in test [1] turned out to be 27.8 µM; in test [3], 2.5 µM.
For `O=C(NCCc1c[nH]c2ccccc12)c1cc2cc(Br)ccc2oc1=O` the same measures were over 100 µM and over 100 µM.
In the same order, the values of `COc1ccc2cc(C(=O)NCCc3c[nH]c4ccccc34)c(=O)oc2c1` are 34.6 µM and 3.5 µM.
Regarding `O=C(NCCc1c[nH]c2ccccc12)c1cc2ccccc2oc1=O`, the half-maximal inhibitory concentration (IC50) was found to be 50.5 µM in test [1] and 5.9 µM in test [3].
In the same order, the values of `O=C(NCCc1c[nH]c2ccccc12)c1cc2ccc(OCc3ccc(Cl)c(Cl)c3)cc2oc1=O` are over 100 µM and 31.5 µM.
As to `O=C(NCCc1c[nH]c2ccccc12)c1cc2ccc(OCc3ccccc3Cl)cc2oc1=O`, the IC50 in test [1] was over 100 µM; in test [3], 22.5 µM.
In the same order, the values of `COc1cccc2cc(C(=O)NCCc3c[nH]c4ccccc34)c(=O)oc12` are 20.1 µM and 2.8 µM.
`O=C(NCCc1c[nH]c2ccccc12)c1cc2ccc(OCc3ccc(Cl)cc3)cc2oc1=O`: the IC50 was over 100 µM in test [1] and 12.4 µM in test [3].

The record behind these values is ChEMBL document CHEMBL3861958, “Synthesis and anticholinesterase activity of coumarin-3-carboxamides bearing tryptamine moiety” (Eur J Med Chem, 2016).
